Activity calls are given as the source filed them. The calls are words filed in the database; no cut-off is given here.

The term LD50 denotes the dose at which mortality reaches 50%. Lower therefore signals a more toxic substance. A word on the inhibition in vivo: it is how much of the control response was suppressed.

The subject of data set [1] is W256. Nature of the data set: Antitumor activity against rat Walker 256 cells allografted in Sprague-Dawley rat assessed as tumor growth inhibition at 2.5 mg/kg, ip qd relative to control. It is filed as functional. The settings on record: route intraperitoneal.
Data set [2] relates to Ehrlich. The experiment in a line: Antitumor activity against mouse EAC allografted in CF1 mouse assessed as tumor volume at 33 mg/kg/day measured on day 7. In kind it is functional.
Data set [3] concerns P388. Nature of the data set: Antitumor activity against mouse P388 cells allografted in DBA/2 mouse assessed as host survival at 20 mg/kg, ip qd. In kind it is functional. The settings on record: route intraperitoneal. The method, boiled down: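 P388 leukaemia cells were implanted on day 0 in male DBA/2 mice (20 g). Compound was dosed ip at 20 mg/kg/day. T/C survival values were calculated according to the NIH protocol. 5-Fluorouracil served as the internal standard.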

Data set [4] can be described thus: Acute toxicity in CF1 mouse. It is filed as organism-based. The settings on record: in vivo.
Data set [5] concerns P388. Nature of the data set: Antitumor activity against mouse P388 cells allografted in DBA/2 mouse assessed as tumor growth inhibition at 20 mg/kg, ip qd relative to control. It is filed as functional. The settings on record: route intraperitoneal.
A short description of data set [6]: Chemical stability of the compound assessed as optical rotation. In kind it is physicochemical.
Data set [7] deals with Ehrlich. Nature of the data set: Antitumor activity against mouse EAC allografted in CF1 mouse assessed as inhibition of tumor growth at 33 mg/kg/day measured on day 7. The settings on record: 168 h. It is filed as functional.
For data set [8], the system named is Ehrlich. The experiment in a line: Antitumor activity against mouse EAC allografted in CF1 mouse assessed as host survival at 33 mg/kg/day measured on day 7. In kind it is functional, organism-based.
Data set [9] relates to W256. Nature of the data set: Antitumor activity against rat Walker 256 cells allografted in Sprague-Dawley rat assessed as host survival days at 2.5 mg/kg, ip qd. In kind it is functional. The settings on record: route intraperitoneal. The method, boiled down: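 Walker 256 ascites cells were implanted ip into male Sprague-Dawley rats (75 ± 10 g). Compound in 0.05% Tween-water was given ip at 2.5 mg/kg/day, and the day of death was recorded. T/C was calculated from the mean survival time per group according to the NIH protocol. Melphalan served as the internal standard.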

A short description of data set [10]: Chemical stability of the compound by TLC analysis. It is filed as physicochemical.

As to `C=COC(=O)[C@H](Cc1ccccc1)NC(=O)OCc1ccccc1`, the T/C is 226 with W256 [1] and 100 with P388 [5]. Further, the Activity in the data set with Ehrlich [2] was found to be 0.1 mL. In addition, the Survival in the data set on P388 [3] turned out to be 8.1 days; in the data set on W256 [9], 18.1 days. The LD50 in [4] was above 6150 µmol/kg. For the same compound, the Stability entry in data set [6] and in data set [10] was “Stable” each time. Besides, in the data set with Ehrlich [7], the inhibition in vivo at 33 mg/kg/day was found to be 99.9%. Also, the Survival entry in the data set on Ehrlich [8] was “Active”.
Take `N#CCOC(=O)[C@H](Cc1ccccc1)NC(=O)OCc1ccccc1`: the T/C in the data set on W256 [1] is 113; with P388 [5] it was 82. For the same compound, the Activity with Ehrlich [2] was 0.2 mL. Also, the Survival is 6.6 days with P388 [3] and 8.5 days in the data set on W256 [9]. The same compound had an LD50 in data set [4] of 440 µmol/kg. Besides, the Stability entry in data set [6] and in [10] was “Stable” throughout. Besides, in the data set with Ehrlich [7], the inhibition in vivo at 33 mg/kg/day is 99.9%. The Survival entry with Ehrlich [8] was “Active”.
For `Cc1ccc(S(=O)(=O)N[C@@H](Cc2ccccc2)C(=O)OCC#N)cc1`, the T/C in the data set on W256 [1] turned out to be 113; with P388 [5] it was 112. Further, in the data set with Ehrlich [2], the Activity was determined as 0.4 mL. For the same compound, the Survival was 9.1 days with P388 [3] and 8.5 days in the data set on W256 [9]. Besides, the LD50 in data set [4] worked out at 730 µmol/kg. The Stability entry in [6] and in [10] was “Stable” in each case. Moreover, in the data set with Ehrlich [7], the inhibition in vivo at 33 mg/kg/day worked out at 97%.
For the compound `O=C(N[C@H](Cc1ccccc1)C(=O)OC(Br)CBr)OCc1ccccc1` (some centres not stated), the T/C in the data set on W256 [1] is listed as 117; in the data set on P388 [5] it was 92. Moreover, in the data set with Ehrlich [2], the Activity was found to be 0 mL. Further, the values for the Survival in the data set on P388 [3] and with W256 [9] were 7.5 days and 8.7 days, respectively. The LD50 in data set [4] was 310 µmol/kg. For the same compound, the inhibition in vivo at 33 mg/kg/day with Ehrlich [7] came to 100%. Besides, in the data set on Ehrlich [8], the Survival entry was “Active”.

For the origin of these results see ChEMBL document CHEMBL3272299, “Antineoplastic agents. 1. N-Protected vinyl, 1,2-dihaloethyl, and cyanomethyl esters of phenylalanine” (J Med Chem, 1977).
